In ChEMBL document CHEMBL3286120, “Design and synthesis of novel soluble 2,5-diketopiperazine derivatives as potential anticancer agents” (Eur J Med Chem, 2014):

What was measured:
[1] = system: NCI-H1975; experiment: Cytotoxicity against human NCI-H1975 cells assessed as reduction in cell viability after 72 hrs by CCK8 assay; assay type: functional, cell-based
Outline: (§1)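 Cells kept in RPMI or DMEM with 10% FBS and 1% penicillin/streptomycin at 37 °C in 5% CO2. Seeded at 400-800 cells/well in 384-well plates and exposed to varying compound concentrations, with solution-only control, for 72 h. CCK8 reagent added, then absorbance read at 450 nm. Plinabulin and TSA were positive controls. Mean SD of three experiments.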

[2] = Cytotoxicity against human BGC823 cells assessed as reduction in cell viability after 72 hrs by CCK8 assay; assay type: functional, cell-based, BGC-823; outline: as §1
[3] = system: HeLa; experiment: Cytotoxicity against human HeLa cells assessed as reduction in cell viability after 72 hrs by CCK8 assay; assay type: functional, cell-based; outline: as §1
[4] = Cytotoxicity against human HuH7 cells assessed as reduction in cell viability after 72 hrs by CCK8 assay; assay type: functional, cell-based, Huh-7; outline: as §1
[5] = system: MCF7; experiment: Cytotoxicity against human MCF7 cells assessed as reduction in cell viability after 72 hrs by CCK8 assay; assay type: functional, cell-based; outline: as §1
[6] = system: A549; experiment: Cytotoxicity against human A549 cells assessed as reduction in cell viability after 72 hrs by CCK8 assay; assay type: functional, cell-based; outline: as §1
[7] = system: HL-60; experiment: Cytotoxicity against human HL60 cells assessed as reduction in cell viability after 72 hrs by CCK8 assay; assay type: functional, cell-based; outline: as §1
[8] = system: K562; experiment: Cytotoxicity against human K562 cells assessed as reduction in cell viability after 72 hrs by CCK8 assay; assay type: functional, cell-based; outline: as §1
[9] = system: MOLT-4; experiment: Cytotoxicity against human MOLT4 cells assessed as reduction in cell viability after 72 hrs by CCK8 assay; assay type: functional, cell-based; outline: as §1
[10] = system: U-937; experiment: Cytotoxicity against human U937 cells assessed as reduction in cell viability after 72 hrs by CCK8 assay; assay type: functional, cell-based; outline: as §1
[11] = system: U-937; experiment: Cytotoxicity against human U937 cells assessed as viable cells at 5 uM after 24 hrs by CCK8 assay relative to control; assay type: functional; conditions: U-937, 24 h, read-out: Activity
Outline: (§2)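 Viability of U937, K562 and H1975 cells cultured in RPMI or DMEM with 10% FBS and 1% penicillin/streptomycin at 37 °C in 5% CO2. Cells treated at two fixed concentrations (5 or 10) for 24 or 48 h. Viable cells measured by CCK8 and expressed relative to control. Mean SD of three experiments.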

[12] = system: U-937; experiment: Cytotoxicity against human U937 cells assessed as viable cells at 10 uM after 24 hrs by CCK8 assay relative to control; assay type: functional; conditions: U-937, 24 h, read-out: Activity; outline: as §2
[13] = system: U-937; experiment: Cytotoxicity against human U937 cells assessed as viable cells at 5 uM after 48 hrs by CCK8 assay relative to control; assay type: functional; conditions: U-937, 48 h, read-out: Activity; outline: as §2
[14] = system: U-937; experiment: Cytotoxicity against human U937 cells assessed as viable cells at 10 uM after 48 hrs by CCK8 assay relative to control; assay type: functional; conditions: U-937, 48 h, read-out: Activity; outline: as §2
[15] = system: K562; experiment: Cytotoxicity against human K562 cells assessed as viable cells at 5 uM after 24 hrs by CCK8 assay relative to control; assay type: functional; conditions: K562, 24 h, read-out: Activity; outline: as §2
[16] = system: K562; experiment: Cytotoxicity against human K562 cells assessed as viable cells at 10 uM after 24 hrs by CCK8 assay relative to control; assay type: functional; conditions: K562, 24 h, read-out: Activity; outline: as §2
[17] = system: K562; experiment: Cytotoxicity against human K562 cells assessed as viable cells at 5 uM after 48 hrs by CCK8 assay relative to control; assay type: functional; conditions: K562, 48 h, read-out: Activity; outline: as §2
[18] = system: K562; experiment: Cytotoxicity against human K562 cells assessed as viable cells at 10 uM after 48 hrs by CCK8 assay relative to control; assay type: functional; conditions: K562, 48 h, read-out: Activity; outline: as §2
[19] = system: NCI-H1975; experiment: Cytotoxicity against human NCI-H1975 cells assessed as viable cells at 5 uM after 24 hrs by CCK8 assay relative to control; assay type: functional; conditions: NCI-H1975, 24 h, read-out: Activity; outline: as §2
[20] = system: NCI-H1975; experiment: Cytotoxicity against human NCI-H1975 cells assessed as viable cells at 10 uM after 24 hrs by CCK8 assay relative to control; assay type: functional; conditions: NCI-H1975, 24 h, read-out: Activity; outline: as §2
[21] = system: NCI-H1975; experiment: Cytotoxicity against human NCI-H1975 cells assessed as viable cells at 5 uM after 48 hrs by CCK8 assay relative to control; assay type: functional; conditions: NCI-H1975, 48 h, read-out: Activity; outline: as §2
[22] = system: NCI-H1975; experiment: Cytotoxicity against human NCI-H1975 cells assessed as viable cells at 10 uM after 48 hrs by CCK8 assay relative to control; assay type: functional; conditions: NCI-H1975, 48 h, read-out: Activity; outline: as §2
[23] = Homo sapiens, BGC-823, 72 h, read-out: IC50
[24] = Homo sapiens, HeLa, 72 h, read-out: IC50
[25] = Homo sapiens, Huh-7, 72 h, read-out: IC50
[26] = Homo sapiens, MCF7, 72 h, read-out: IC50
[27] = Homo sapiens, A549, 72 h, read-out: IC50
[28] = Homo sapiens, HL-60, 72 h, read-out: IC50
[29] = Homo sapiens, K562, 72 h, read-out: IC50
[30] = Homo sapiens, MOLT-4, 72 h, read-out: IC50
[31] = Homo sapiens, U-937, 72 h, read-out: IC50
[32] = Homo sapiens, NCI-H1975, 72 h, read-out: IC50

SMILES | IC50 ([1]; nci-h1975) | IC50 ([2]; bgc-823) | IC50 ([3]; hela) | IC50 ([4]; huh-7) | IC50 ([5]; mcf7) | IC50 ([6]; a549) | IC50 ([7]; hl-60) | IC50 ([8]; k562) | IC50 ([9]; molt-4) | IC50 ([10]; u-937) | IC50 [2, 23] [µM] | IC50 [3, 24] [µM] | IC50 [4, 25] [µM] | IC50 [5, 26] [µM] | IC50 [6, 27] [µM] | IC50 [7, 28] [µM] | IC50 [8, 29] [µM] | IC50 [9, 30] [µM] | IC50 [10, 31] [µM] | IC50 [1, 32] [µM] | other results
C=CCn1c(=O)/c(=C\c2ccc(Cl)c(Cl)c2)[nH]c(=O)/c1=C\c1ccccc1 | Not Active | Not Active | Not Active | Not Active | Not Active | Not Active | Not Active | Not Active | Not Active | Not Active | – | – | – | – | – | – | – | – | – | – | –
C=CCn1c(=O)/c(=C\c2cc(OC)c(OC)c(OC)c2)[nH]c(=O)/c1=C\c1ccccc1 | Not Active | Not Active | Not Active | Not Active | Not Active | Not Active | Not Active | Not Active | Not Active | Not Active | – | – | – | – | – | – | – | – | – | – | –
C=CCn1c(=O)/c(=C\c2cccc(Br)c2)[nH]c(=O)/c1=C\c1cccc(Br)c1 | Not Active | Not Active | Not Active | Not Active | Not Active | Not Active | Not Active | Not Active | Not Active | Not Active | – | – | – | – | – | – | – | – | – | – | –
C=CCn1c(=O)/c(=C\c2cc(OC)c(OC)c(OC)c2)[nH]c(=O)/c1=C\c1cccc(Br)c1 | Not Active | Not Active | Not Active | Not Active | Not Active | Not Active | Not Active | Not Active | Not Active | Not Active | – | – | – | – | – | – | – | – | – | – | –
C=CCn1c(=O)/c(=C\c2cccc(Br)c2)[nH]c(=O)/c1=C\c1ccccc1OC | Not Active | – | – | – | – | – | – | – | – | – | 5.9 | 5.4 | 2.3 | 5.4 | 5.4 | 5.2 | 2.4 | 5 | 1.1 | – | –
C=CCn1c(=O)/c(=C\c2ccccc2OC)[nH]c(=O)/c1=C\c1ccccc1OC | – | – | – | – | – | – | – | – | – | – | 13.4 | 6.9 | 21.2 | 41.1 | 22.4 | 15.7 | 7.4 | 13.1 | 5.1 | 21.5 | –
C=CCn1c(=O)/c(=C\c2cccc(Cl)c2Cl)[nH]c(=O)/c1=C\c1ccccc1OC | – | – | – | – | – | – | – | – | – | – | 2.2 | 1.6 | 1.2 | 2.1 | 2.3 | 2 | 0.9 | 1.2 | 0.5 | 4.5 | viability at 5 µM [11]: 7%; viability at 10 µM [12]: 8.7%; viability at 5 µM [13]: 0.9%; viability at 10 µM [14]: 1.3%; viability at 5 µM [15]: 104%; viability at 10 µM [16]: 103%; viability at 5 µM [17]: 24.2%; viability at 10 µM [18]: 14.9%; viability at 5 µM [19]: 107%; viability at 10 µM [20]: 98.9%; viability at 5 µM [21]: 42.7%; viability at 10 µM [22]: 42.6%
C=CCn1c(=O)/c(=C\c2ccc(Cl)c(Cl)c2)[nH]c(=O)/c1=C\c1ccccc1OC | Not Active | Not Active | Not Active | Not Active | Not Active | Not Active | Not Active | Not Active | Not Active | Not Active | – | – | – | – | – | – | – | – | – | – | –
C=CCn1c(=O)/c(=C\c2cc(Br)ccc2F)[nH]c(=O)/c1=C\c1ccccc1OC | Not Active | Not Active | – | Not Active | – | Not Active | – | – | – | – | – | 34.6 | – | 28.1 | – | 17.4 | 5.1 | 12.9 | 4.7 | – | –
C=CCn1c(=O)/c(=C\c2ccc(F)c(Br)c2)[nH]c(=O)/c1=C\c1ccccc1OC | Not Active | Not Active | Not Active | Not Active | Not Active | Not Active | Not Active | Not Active | Not Active | Not Active | – | – | – | – | – | – | – | – | – | – | –
C=CCn1c(=O)/c(=C\c2cc(F)ccc2C)[nH]c(=O)/c1=C\c1ccccc1OC | – | – | – | – | – | – | – | – | – | – | 1.6 | 2.9 | 5.6 | 3.1 | 4.9 | 2.6 | 1.8 | 3.8 | 1 | 7.3 | –
C=CCn1c(=O)/c(=C\c2ccc(C)cc2)[nH]c(=O)/c1=C\c1ccccc1OC | Not Active | Not Active | Not Active | Not Active | Not Active | Not Active | Not Active | Not Active | Not Active | Not Active | – | – | – | – | – | – | – | – | – | – | –
CC(/C=C/C(=O)NO)=C\[C@@H](C)C(=O)c1ccc(N(C)C)cc1 [TRICHOSTATIN] | – | – | – | – | – | – | – | – | – | – | 0.08 | 0.11 | 0.1 | 0.06 | 0.05 | 0.08 | 0.41 | 0.03 | 0.1 | 0.21 | –
